Assay outcomes: PubChem, Broad Institute
DENV2 CPE rescue – inhibitors of DENV2 cytopathic effect | DENV2-infected cells, cytopathic effect rescue, plate reader | CPE inhibition, % at 9.99 µM | hit rate 1.7% among 350,000 | AID 651640; in the data active = CPE inhibition above about 20%, passing the limit was not always enough; inconclusive = no clear call, values can overlap the other calls; tested in BHK-21 cells;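 also: 0% = median of neutral control wells and 100% = median of positive control wells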
E-sel inducer – E-selectin induction on HUVECs; HUVEC E-selectin immunofluorescence imaging; normalized: neutral wells 0, TNF-alpha wells 100; activation, % at 7.58 µM; hit rate 0.37% among 260,000; AID 686992;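 active = mean E-selectin-positive cell signal at least 10% of the positive control, reached in at least 60% of replicates, without over 20% cell loss; inconclusive = no rule given, readout overlaps actives, possibly toxicity-flagged; inactive = the rest, including those meeting only one limit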
Target sequence (P16581 whole entry, looked up): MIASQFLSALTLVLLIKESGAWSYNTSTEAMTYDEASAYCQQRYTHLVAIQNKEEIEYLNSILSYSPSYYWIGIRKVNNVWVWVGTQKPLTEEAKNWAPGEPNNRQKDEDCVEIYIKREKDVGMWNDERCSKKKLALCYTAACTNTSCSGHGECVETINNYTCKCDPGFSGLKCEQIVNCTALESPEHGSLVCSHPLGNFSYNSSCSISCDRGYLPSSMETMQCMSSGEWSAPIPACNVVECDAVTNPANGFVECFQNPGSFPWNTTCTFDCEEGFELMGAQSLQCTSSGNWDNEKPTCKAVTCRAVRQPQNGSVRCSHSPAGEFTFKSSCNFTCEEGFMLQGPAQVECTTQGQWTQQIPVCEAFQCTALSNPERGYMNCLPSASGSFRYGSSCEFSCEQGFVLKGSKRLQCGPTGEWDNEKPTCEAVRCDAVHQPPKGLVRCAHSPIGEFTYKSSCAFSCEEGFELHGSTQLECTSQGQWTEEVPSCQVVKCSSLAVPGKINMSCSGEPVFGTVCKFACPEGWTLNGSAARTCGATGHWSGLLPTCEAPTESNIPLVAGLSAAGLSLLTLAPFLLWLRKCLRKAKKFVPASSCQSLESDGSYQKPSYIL
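Test system – human umbilical vein endothelial cells (HUVEC), E-selectin induction · Input – 3,000 HUVEC seeded per well · Buffer or medium – EGM-2, gelatin · Compound dosing – single-point compound dose · Detection – immunofluorescence imaging · Measure – percent E-selectin-positive cells · Controls – TNF-alpha high, DMSO low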
SIRT5 block – inhibitors of human sirtuin-5 desuccinylase | Purified SirT5, succinyl-peptide AMC, trypsin-coupled fluorescence | inhibition, % at 15 µM | hit rate 1.1% among 330,000 | AID 652115; in the data active = inhibition above about 15%; inconclusive = no clear call, values can overlap the other calls
An asterisk follows results filed as active; ? = inconclusive; nt = not tested or not shown; ! = repeats disagree. The list is not random: actives were taken first. Their share in the collection is about 2.9%.

SMILES | DENV2 CPE rescue | E-sel inducer | SIRT5 block
CCSc1nnc(Cc2cc(=O)[nH]c(=O)[nH]2)n1-c1ccc(Cl)cc1 | -11 | -1 | 2
CCC(=O)N1C[C@H]2[C@@H](c3ccccc31)[C@H](CO)N2C(=O)CC1CC1 | 4 | 0 | -1
C[C@H]1CN([C@@H](C)CO)C(=O)Cc2cc(NC(=O)CCN3CCOCC3)ccc2O[C@H]1CN(C)Cc1ccc(C(=O)O)cc1 | -6 | 0 | nt
C=CCNC(=O)c1ccc2c(c1)S(=O)(=O)c1ccccc1C2=O | -12 | 0 | nt
COc1cccc(-c2ccc([C@@H]3[C@H](CO)N4CCCCN(S(=O)(=O)c5cn(C)cn5)C[C@@H]34)cc2)c1 | 27* | 0 | -1
O=C(O)c1ccc2c(c1)ncn2C1CCCC1 | 2 | 0 | 21*
C[C@H](NC(=O)C[C@H]1C=C[C@@H](NC(=O)Nc2ccc3c(c2)OCO3)[C@H](CO)O1)c1ccccc1 | 0 | 0 | 1
C[C@@H]1CN([C@@H](C)CO)C(=O)c2cc(NS(=O)(=O)c3ccc(F)cc3)ccc2O[C@H]1CN(C)Cc1ccc(-c2ccccc2)cc1 | -3 | 0 | 10
Cn1cccc1-c1cc(C(=O)N/N=C/c2ccc([N+](=O)[O-])cc2)[nH]n1 | 3 | nt | -3
CC(C)CCn1c2ccccc2c2cc(CC(N)=O)ccc21 | 29* | 0 | -2
CCCCn1nc(NC(=O)CCC)c2cc3cc(OC)ccc3nc21 | -6 | nt | -10
C[C@@H]1CN([C@H](C)CO)C(=O)c2cc(C#CC3CCCCC3)cnc2O[C@H]1CN(C)C(=O)Nc1ccccc1 | -2 | 24 | -1
N#C[C@@H]1[C@@H](c2ccc(C#Cc3ccccc3F)cc2)[C@@H](CO)N1C(=O)C1CCCCC1 | ? | -1 | 5
CCOC(=O)CSc1nc2ccccc2c(=O)n1CC1CCC(C(=O)NCc2ccco2)CC1 (configuration not stated) | nt | nt | 3
NC(=O)CC(NC(=O)c1cccc(Br)c1)c1ccc(NCCN2CCOCC2)c([N+](=O)[O-])c1 (configuration not stated) | 29* | 0 | nt
O=c1[nH]c2ccc(NC(=S)Nc3ccc(F)cc3)cc2[nH]1 | -1 | 0 | -5
COCC(=O)N1CC2(C1)CN(C(=O)NC1CCCC1)[C@H](CO)c1c2c2ccc(OC)cc2n1C | 68* | 0 | -2
CCOc1cc(N2CCOCC2)c(OCC)cc1NC(C)C(=O)N1CCN(CC)CC1 (configuration not stated) | -4 | 0 | 15*
Cc1cc(-c2ccc(N3CCOCC3)cc2)nc2ccccc12 | -2 | 0 | -1
CC(C)(C)c1ccc(C(=O)NC(CC(=O)O)c2ccc(OC3CCCC3)cc2)cc1 (configuration not stated) | -5 | 0 | 4
O=[N+]([O-])c1ccc(/C=N/N2CCCCC2)cc1 | 33* | 0 | 2
O=C(Nc1ccccc1)N(CCCN1CCOCC1)Cc1cccs1 | -1 | 0 | nt
Cc1cc2c(Nc3ccccc3)ncnc2s1 | -4 | 8 | 16*
COc1ccc(CC(=O)NNC(=O)COc2ccc(C)cc2)cc1S(=O)(=O)N1CCOCC1 | 40* | 2 | -5
CC(C)NC(=O)N(C)C[C@@H]1Oc2ncc(C#Cc3ccc(F)cc3)cc2C(=O)N([C@H](C)CO)C[C@H]1C | -9 | 0 | -12
SMILES | DENV2 CPE rescue | E-sel inducer | SIRT5 block
O=C(NC[C@H]1N[C@H](CO)[C@@H]1c1ccc(C2=CCCCC2)cc1)c1cccc(F)c1 | 10 | 0 | -6
CCCNC(=O)N1CC2(C1)[C@H](c1ccccc1)[C@H](CO)N2C(=O)C1CCCCC1 | 65* | 0 | -2
O=C1CC2(CCCCC2)Oc2ccccc21 | -16 | 0 | 31*
O=C1C=CC(c2c[nH]c3ccccc23)CC1 (configuration not stated) | -5 | 0 | -1
O=C(NC(=S)Nc1cccc2c(O)cccc12)c1ccco1 | -9 | -1 | -1
Cc1noc(C)c1NC(=O)N(C)C[C@H]1OCCCC[C@H](C)Oc2ccc(NS(=O)(=O)c3ccccc3)cc2C(=O)N([C@@H](C)CO)C[C@H]1C | 7 | 0 | -1
O=C(CC1CC1)N[C@H]1C[C@@H]2O[C@H](CO)CC[C@@H]2O[C@@H]1CCc1ccc(C#Cc2ccccc2)cc1 | 28* | nt | nt
Nc1nnc(SCc2c(F)cccc2Cl)s1 | -4 | 0 | -3
CCNC(=O)[C@H]1[C@H](CO)[C@H]2Cn3c(ccc(-c4cccc(OC)c4)c3=O)[C@H]2N1S(C)(=O)=O | 28* | 0 | -14
O=C(C[C@H]1CC[C@H]2[C@@H](COC[C@@H](O)CN2C(=O)c2cccnc2)O1)NCc1ccc(-c2ccccc2)cc1 | -2 | 0 | 2
CCC(=O)N1C[C@H](C)[C@H](OC)CN(C)C(=O)c2cc(NC(=O)Nc3ccc(Cl)cc3)ccc2OC[C@H]1C | 9 | 0 | 11
COc1ccc(CC(=O)NNC(=O)COc2ccc(F)cc2)cc1S(=O)(=O)N1CCOCC1 | -3 | 0 | -1
C[C@H](CO)N1C[C@H](C)[C@H](CN(C)S(=O)(=O)c2ccc(Cl)cc2)Oc2ccc(NC(=O)Nc3ccc(F)cc3)cc2CC1=O | 5 | 40* | -4
CCOC(=O)[C@]12CCCC=C1N(Cc1ccccc1)C(=O)[C@H](CC(=O)NCc1cccs1)C2 | 55* | 2 | -2
CC(C)NC(=O)N(C)C[C@@H]1Oc2ncc(C#CCc3ccccc3)cc2C(=O)N([C@H](C)CO)C[C@@H]1C | 9 | 0 | 3
C=CCC(NC(=O)c1ccc(C#N)cc1)C(=O)NCCC (configuration not stated) | 49* | 0 | nt
O=C1CN(Cc2ccc(F)cc2)C[C@H]2[C@@H](c3ccc(-c4cccnc4)cc3)[C@H](CO)N12 | 24* | 0 | 0
Cc1c(Cl)cccc1NC(=O)CNC(=O)C1CC(=O)N(CCc2ccccc2)C1 (configuration not stated) | -1 | 2 | -4
C[C@@H]1CN([C@@H](C)CO)S(=O)(=O)c2ccc(-c3cccc(C#N)c3)cc2O[C@@H]1CN(C)Cc1ccccn1 | 17 | -2 | 0
COc1ccccc1NS(=O)(=O)c1cc(NC(=O)c2sc3cc(Cl)ccc3c2Cl)ccc1C | 6 | nt | -2
CCN(c1ccccc1)S(=O)(=O)c1ccc(C(=O)N2CCN(c3ccccc3F)CC2)cc1 | 53* | nt | -2
C[C@@H]1CCCCO[C@H](CN(C)Cc2ccc(C(=O)Nc3ccccc3N)cc2)[C@@H](C)CN([C@H](C)CO)C(=O)c2cc(NS(=O)(=O)c3ccc(Cl)cc3)ccc2O1 | 1 | 0 | 3
